# Experimental data gathered from unrelated publications.
# Compare with care: the assays were run in different laboratories.
# Observed: enzyme activity
# Action: inhibitor
# IGF1R: Insulin-like growth factor 1 receptor (IGF1R, Homo sapiens, UniProt P08069)
# IGF1R phosphorylated: Insulin-like growth factor 1 receptor, phosphorylated (IGF1R, Homo sapiens, UniProt P08069)
Compound,target,method,tested at,remaining activity [%]
COc1cc(Nc2cnc(C#N)c(O[C@H](C)CN(C)C)n2)ncc1-c1cnn(C)c1,IGF1R,radiometric,10 µM,73
FC(F)c1nc2ccccc2n1-c1nc(N2CCOCC2)nc(N2CCOCC2)n1,IGF1R,,10 µM,87
Cc1ccc(NC(=O)c2ccc(C)c(C(F)(F)F)c2)cc1C#Cc1nn(C2CCC(O)CC2)c2ncnc(N)c12 (stereo not shown),IGF1R phosphorylated,,10 µM,91
CC(C)(C)C(=O)c1sc(NC2CCCCC2)nc1N,IGF1R,,10 µM,118
Cn1c(=O)n(-c2ccc(C(C)(C)C#N)cc2)c2c3cc(-c4cnc5ccccc5c4)ccc3ncc21,IGF1R,,10 µM,72
CCCOc1ccc(OC)c(F)c1C(=O)c1ccc(C(=O)N[C@@H]2CNC[C@H]2NC(=O)c2ccc3[nH]ncc3c2)cc1,IGF1R phosphorylated,,10 µM,76
O=C(Nc1cnn(-c2csc(C(=O)NC3COC3)c2)c1)Nc1ccccc1Cl,IGF1R,,5 µM,95.8
CC(C)(C)c1nc2c(s1)c1nc(N)ncc1c1ccc(NS(=O)(=O)c3c(F)cccc3F)c(F)c12,IGF1R,radiometric,1 µM,100
Cc1[nH]c(/C=C2\C(=O)Nc3ccc(F)cc32)c(C)c1C(=O)N[C@H]1CCN(C(=O)N(C)C)C1,IGF1R,,1 µM,106
Cc1cnc(NC2CCOCC2)nc1-n1cnc(C(=O)NC(CN)c2cc(F)cc(Cl)c2)c1 (stereo not shown),IGF1R,radiometric,1 µM,103
CCN(CC)c1ccc(C2=NNC(=O)CC2C)cc1[N+](=O)[O-] (stereo not shown),IGF1R,,10 µM,86
O=C(Nc1cnn(-c2csc(C(=O)NC3COC3)c2)c1)Nc1c(F)cccc1Cl,IGF1R,,5 µM,94.9
CCN(CC)CCNC(=O)c1c(C)[nH]c(/C=C2\C(=O)Nc3ccc(F)cc32)c1C,IGF1R,,1 µM,67
